Measured values reported in ChEMBL document CHEMBL1141162, “Inhibition of carboxylesterases by benzil (diphenylethane-1,2-dione) and heterocyclic analogues is dependent upon the aromaticity of the ring and the flexibility of the dione moiety” (J Med Chem, 2005).
“And” between values parts separate entries of the source, which are not always exact repeats. Equal values may be shown once.

Key:
[1] = Inhibition constant against rabbit liver carboxylesterase (rCE) expressed in Sf21 cells using 3 mM o-NPA; design: species or system Oryctolagus cuniculus
Liver carboxylesterase 1 = target: T1, Liver carboxylesterase 1 (Homo sapiens, UniProt P23141); assay: Inhibition constant against human liver carboxylesterase (hCE1) expressed in Sf21 cells using 3 mM o-NPA; type: cell-based, Oryctolagus cuniculus
T1 sequence (P23141 whole entry): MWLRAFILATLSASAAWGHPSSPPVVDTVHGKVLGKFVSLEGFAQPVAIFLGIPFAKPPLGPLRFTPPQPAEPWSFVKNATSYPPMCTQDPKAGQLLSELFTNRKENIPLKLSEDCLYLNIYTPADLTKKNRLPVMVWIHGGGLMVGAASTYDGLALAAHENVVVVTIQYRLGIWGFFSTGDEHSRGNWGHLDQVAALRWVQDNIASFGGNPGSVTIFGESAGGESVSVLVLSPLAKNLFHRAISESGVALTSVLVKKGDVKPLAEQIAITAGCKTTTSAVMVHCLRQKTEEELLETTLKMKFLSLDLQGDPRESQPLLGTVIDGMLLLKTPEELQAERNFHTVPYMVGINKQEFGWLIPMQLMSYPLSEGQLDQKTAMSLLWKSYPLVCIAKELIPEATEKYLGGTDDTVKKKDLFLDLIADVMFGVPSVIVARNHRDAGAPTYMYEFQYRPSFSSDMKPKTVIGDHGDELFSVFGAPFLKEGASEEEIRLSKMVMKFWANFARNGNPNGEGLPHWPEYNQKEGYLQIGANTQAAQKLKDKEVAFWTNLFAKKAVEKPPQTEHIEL

Cocaine esterase = target: T2, Cocaine esterase (Homo sapiens, UniProt O00748); assay: Inhibition constant against human intestinal carboxylesterase (hiCE) expressed in Sf21 cells using 3 mM o-NPA
T2 sequence (O00748 whole entry): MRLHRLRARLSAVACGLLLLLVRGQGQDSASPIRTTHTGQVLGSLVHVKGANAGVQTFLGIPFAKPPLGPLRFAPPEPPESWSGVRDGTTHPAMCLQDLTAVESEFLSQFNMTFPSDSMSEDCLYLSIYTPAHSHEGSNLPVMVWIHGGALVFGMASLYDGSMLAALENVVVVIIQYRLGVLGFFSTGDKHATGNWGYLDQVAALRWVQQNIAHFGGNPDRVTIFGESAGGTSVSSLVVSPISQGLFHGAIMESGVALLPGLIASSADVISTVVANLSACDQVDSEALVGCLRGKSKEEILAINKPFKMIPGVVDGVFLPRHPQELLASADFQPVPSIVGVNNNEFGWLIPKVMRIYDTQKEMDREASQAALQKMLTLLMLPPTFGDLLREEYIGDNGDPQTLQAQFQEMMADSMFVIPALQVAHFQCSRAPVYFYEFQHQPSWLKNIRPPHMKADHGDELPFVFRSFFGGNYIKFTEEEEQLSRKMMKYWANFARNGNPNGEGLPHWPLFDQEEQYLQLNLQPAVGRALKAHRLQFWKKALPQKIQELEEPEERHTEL

Acetylcholinesterase = Acetylcholinesterase (Homo sapiens, UniProt P22303); assay: Inhibition of 1 mM acetylthiocholine (AcTCh) binding to human Acetylcholinesterase
Sequence of Acetylcholinesterase (P22303 whole entry): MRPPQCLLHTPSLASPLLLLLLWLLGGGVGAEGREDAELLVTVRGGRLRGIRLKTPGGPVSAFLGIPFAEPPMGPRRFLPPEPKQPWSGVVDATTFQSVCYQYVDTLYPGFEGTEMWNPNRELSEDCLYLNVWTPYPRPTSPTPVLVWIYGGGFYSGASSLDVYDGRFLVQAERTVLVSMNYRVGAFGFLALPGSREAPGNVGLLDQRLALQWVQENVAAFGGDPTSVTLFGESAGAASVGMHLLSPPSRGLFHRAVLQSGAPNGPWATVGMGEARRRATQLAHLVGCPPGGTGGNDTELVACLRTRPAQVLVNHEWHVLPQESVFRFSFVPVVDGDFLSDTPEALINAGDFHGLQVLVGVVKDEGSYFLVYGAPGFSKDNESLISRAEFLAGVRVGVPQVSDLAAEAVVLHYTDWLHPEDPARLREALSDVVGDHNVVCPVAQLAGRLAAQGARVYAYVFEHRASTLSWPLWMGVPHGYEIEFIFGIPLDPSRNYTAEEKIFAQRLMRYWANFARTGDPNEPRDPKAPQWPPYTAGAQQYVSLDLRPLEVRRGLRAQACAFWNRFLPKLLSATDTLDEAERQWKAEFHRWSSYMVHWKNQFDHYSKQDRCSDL
Summary of the method: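 Human acetylcholinesterase from a commercial supplier, assayed with 1 mM acetylthiocholine as substrate.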

Row | SMILES | Ki [1] [µM] | Ki (Liver carboxylesterase 1) | Ki (Cocaine esterase) [µM] | Ki (Acetylcholinesterase) [µM] | Ki (Liver carboxylesterase 1; sf21) [µM]
1 | O=C(C(=O)c1ccc2ccccc2c1)c1ccc2ccccc2c1 | 0.00104 | 0.255 µM |  |  | 
2 | O=C(c1cccs1)C(O)c1cccs1 (stereo not drawn) |  | 1.66 µM and 4.54 µM | 5.61 | > 100 | 
3 | O=C(C(=O)c1cc(Br)cs1)c1cc(Br)cs1 |  |  | 0.0573 | > 100 | 
4 | O=C(C(=O)c1ccc(Br)s1)c1ccc(Br)s1 |  |  |  | > 100 | 
5 | O=C(c1ccco1)C(O)c1ccco1 (stereo not drawn) |  | > 100 µM | > 100 | > 100 | > 100
6 | O=C(C(=O)c1cccs1)c1cccs1 |  | 0.212 µM and 0.874 µM | 1.04 | > 100 | 
7 | O=C(C(=O)c1ccco1)c1ccco1 |  | 1.17 µM and 8.48 µM | 8 | > 100 | 
8 | O=C(C(=O)c1ccsc1)c1ccsc1 |  | 0.365 µM and 2.41 µM | 6.54 | > 100 | 
9 | O=C(C(=O)c1ccccn1)c1ccccn1 |  | 0.126 µM and 0.484 µM |  | > 100 | 
